Results reported in ChEMBL document CHEMBL5126677, “Covalent Modification of the JH2 Domain of Janus Kinase 2” (ACS Med Chem Lett, 2022).

Tests used:
[1] = biological target: T1, Tyrosine-protein kinase JAK2 (Homo sapiens, UniProt O60674); test: Binding affinity to wild type JAK2 JH2 (unknown origin) expressed in baculovirus infected Sf9 insect cells incubated for 30 mins by competitive fluorescence polarization assay
Summary of the method: (§1)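 JAK2 JH2 domain Kd from a competitive fluorescence polarization tracer-displacement assay, with readings after 30 min and after 20 h incubation. The negative control was tracer in buffer. The positive control used enough protein to bind all tracer, at the same protein concentration used across the assays.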

[2] = biological target: T1, Tyrosine-protein kinase JAK2; test: Binding affinity to wild type JAK2 JH2 (unknown origin) expressed in baculovirus infected Sf9 insect cells incubated for 20 hrs by competitive fluorescence polarization assay; summary of the method: as §1
[3] = organism: Homo sapiens; test: Selectivity ratio of Kd for wild type JAK2 JH2 (unknown origin) expressed in baculovirus infected Sf9 insect cells incubated for 30 mins to Kd for wild type JAK2 JH2 (unknown origin) expressed in baculovirus infected Sf9 insect cells incubated for 20 hrs
[4] = organism: Homo sapiens; test: Selectivity ratio of Kd for wild type JAK2 JH1 (unknown origin) expressed in baculovirus infected Sf9 insect cells incubated for 30 mins to Kd for wild type JAK2 JH2 (unknown origin) expressed in baculovirus infected Sf9 insect cells incubated for 30 mins
Summary of the method: (§2)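 Selectivity is the ratio of JH1 Kd to JH2 Kd, both from the same competitive fluorescence polarization assay. JH2 Kd was taken at the 30 min or 20 h incubation. Controls were tracer in buffer (negative) and saturating protein at the common protein concentration (positive).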

[5] = organism: Homo sapiens; test: Selectivity ratio of Kd for wild type JAK2 JH1 (unknown origin) expressed in baculovirus infected Sf9 insect cells incubated for 30 mins to Kd for wild type JAK2 JH2 (unknown origin) expressed in baculovirus infected Sf9 insect cells incubated for 20 hrs; summary of the method: as §2
[6] = biological target: T1, Tyrosine-protein kinase JAK2; test: Binding affinity to wild type JAK2 JH1 (unknown origin) expressed in baculovirus infected Sf9 insect cells incubated for 30 mins by competitive fluorescence polarization assay

T1 sequence (O60674 whole entry, the tested form may be a part): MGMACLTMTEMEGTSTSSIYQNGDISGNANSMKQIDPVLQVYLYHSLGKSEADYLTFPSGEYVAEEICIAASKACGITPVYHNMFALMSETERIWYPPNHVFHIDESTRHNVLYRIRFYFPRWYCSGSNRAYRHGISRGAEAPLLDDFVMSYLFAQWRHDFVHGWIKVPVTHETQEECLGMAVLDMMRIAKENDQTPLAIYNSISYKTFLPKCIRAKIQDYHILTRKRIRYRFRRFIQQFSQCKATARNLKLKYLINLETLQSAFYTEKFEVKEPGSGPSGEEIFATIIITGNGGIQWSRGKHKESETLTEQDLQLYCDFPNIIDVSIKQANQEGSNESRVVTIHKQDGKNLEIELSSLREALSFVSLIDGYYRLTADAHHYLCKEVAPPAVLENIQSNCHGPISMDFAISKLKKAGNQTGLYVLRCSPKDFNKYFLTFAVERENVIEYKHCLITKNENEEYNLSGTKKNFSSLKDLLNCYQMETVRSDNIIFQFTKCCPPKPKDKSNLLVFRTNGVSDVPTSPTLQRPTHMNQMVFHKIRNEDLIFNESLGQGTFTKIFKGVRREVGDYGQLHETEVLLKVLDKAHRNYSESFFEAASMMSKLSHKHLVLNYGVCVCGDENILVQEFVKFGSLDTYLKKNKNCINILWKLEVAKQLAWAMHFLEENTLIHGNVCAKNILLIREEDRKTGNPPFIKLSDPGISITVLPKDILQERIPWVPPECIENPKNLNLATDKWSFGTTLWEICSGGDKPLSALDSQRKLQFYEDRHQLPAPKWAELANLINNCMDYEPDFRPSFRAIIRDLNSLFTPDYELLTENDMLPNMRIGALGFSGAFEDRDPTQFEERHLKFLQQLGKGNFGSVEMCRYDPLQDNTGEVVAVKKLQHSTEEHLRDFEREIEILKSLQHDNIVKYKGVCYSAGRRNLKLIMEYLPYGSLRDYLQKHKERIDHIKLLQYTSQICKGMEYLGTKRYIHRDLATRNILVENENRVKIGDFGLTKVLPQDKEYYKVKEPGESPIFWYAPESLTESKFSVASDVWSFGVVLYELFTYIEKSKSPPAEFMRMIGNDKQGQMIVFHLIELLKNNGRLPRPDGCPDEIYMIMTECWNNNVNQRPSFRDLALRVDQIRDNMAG

Row | SMILES | Kd [1] [nM] | Kd [2] [nM] | Kd [6] [nM] | Selectivity ratio [3] | Selectivity ratio [4] | Selectivity ratio [5]
1 | C=CC(=O)NCc1ccc(F)c(C(=O)n2nc(Nc3ccc(C(=O)NC)cc3)nc2N)c1F | 1250 | 800 | – | 1.6 | – | –
2 | C=CC(=O)NCCOc1ccc(F)c(C(=O)n2nc(Nc3ccc(C(=O)NC)cc3)nc2N)c1F | 617 | 154 | 4370 | 4 | 7.1 | 28.4
3 | C=CC(=O)NCCc1ccc(F)c(C(=O)n2nc(Nc3ccc(C(=O)NC)cc3)nc2N)c1F | 556 | 110 | 1280 | 5.1 | 2.3 | 11.6
4 | C/C=C/C(=O)NCCc1ccc(F)c(C(=O)n2nc(Nc3ccc(C(=O)NC)cc3)nc2N)c1F | 578 | 565 | – | 1 | – | –

Now those with a lower Kd [1], led by results:

Row | Kd [1] [nM] | Kd [2] [nM] | Kd [6] [nM] | SMILES | Selectivity ratio [3] | Selectivity ratio [4] | Selectivity ratio [5]
5 | 171 | 263 | – | CNC(=O)c1ccc(Nc2nc(N)n(C(=O)c3c(F)cccc3F)n2)cc1 | 0.65 | – | –
6 | 242 | 75 | 830 | C=CC(=O)NCCc1cc(F)c(C(=O)n2nc(Nc3ccc(C(=O)NC)cc3)nc2N)c(F)c1 | 3.2 | 3.4 | 11.1
